BindingDB's records for doi:10.1021/acsmedchemlett.9b00225 (University of Minnesota Twin Cities, 2019)

Columns and labels:
[1] = target: Sigma non-opioid intracellular receptor 1 (Homo sapiens, UniProt Q99720); test: Displacement of [3H]-Pentazocine from human recombinant sigma1 receptor expressed in HEKT cells after 90 mins by microbeta scintillation counting method
[2] = target: 5-hydroxytryptamine receptor 2B (Homo sapiens, UniProt P41595); test: Displacement of [3H]-LSD from human recombinant 5-HT2B receptor stably expressed in HEK cells after 90 mins by microbeta scintillation counting method
Method in brief: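 Radioligand binding run by the NIMH Psychoactive Drug Screening Program. Otherwise Ki comes from sigmoidal curve fits of triplicate measurements in a single experiment, or is averaged over repeated experiments each run in triplicate.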

Sequence of 5-hydroxytryptamine receptor 2B (P41595 whole entry): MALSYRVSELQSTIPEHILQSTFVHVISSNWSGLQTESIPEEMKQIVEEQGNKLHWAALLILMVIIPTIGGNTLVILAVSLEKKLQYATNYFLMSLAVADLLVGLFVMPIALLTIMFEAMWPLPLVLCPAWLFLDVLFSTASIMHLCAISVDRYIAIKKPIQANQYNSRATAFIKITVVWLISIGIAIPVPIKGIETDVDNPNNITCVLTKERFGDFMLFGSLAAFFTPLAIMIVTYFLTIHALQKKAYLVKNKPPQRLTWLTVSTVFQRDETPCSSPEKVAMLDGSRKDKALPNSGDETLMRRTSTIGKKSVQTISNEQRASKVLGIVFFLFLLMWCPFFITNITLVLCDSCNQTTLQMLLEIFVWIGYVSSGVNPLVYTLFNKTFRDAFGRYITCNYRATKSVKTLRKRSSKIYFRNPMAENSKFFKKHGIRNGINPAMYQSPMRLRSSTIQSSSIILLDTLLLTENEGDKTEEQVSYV
Sequence of Sigma non-opioid intracellular receptor 1 (Q99720 whole entry): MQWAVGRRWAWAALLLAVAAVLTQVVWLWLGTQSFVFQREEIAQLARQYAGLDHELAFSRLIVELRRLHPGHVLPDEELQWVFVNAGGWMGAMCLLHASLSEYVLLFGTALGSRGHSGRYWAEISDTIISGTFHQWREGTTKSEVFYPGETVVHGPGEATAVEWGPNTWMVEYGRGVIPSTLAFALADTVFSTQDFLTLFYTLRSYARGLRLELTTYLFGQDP

Compound	Ki [1] [nM]	Ki [2] [nM]
CC[C@H]1c2cc(-c3ccccc3)ccc2OC[C@@]1(C)N	12.6	
CC[C@H]1c2ccc3ccccc3c2OC[C@@]1(C)N		2.51
